Results published in ChEMBL document CHEMBL1157420, “2-phenyl-4-piperazinylbenzimidazoles: orally active inhibitors of the gonadotropin releasing hormone (GnRH) receptor” (Bioorg Med Chem, 2008).

Assays:
[1] = molecular target: T1, Gonadotropin-releasing hormone receptor (Homo sapiens, UniProt P30968); assay: Antagonist activity at human recombinant GnRH receptor assessed as reduction in (D-Trp6)LHRH-induced myo-(1,2)-[3H]inositol production; format: functional
T1 sequence (P30968 whole entry): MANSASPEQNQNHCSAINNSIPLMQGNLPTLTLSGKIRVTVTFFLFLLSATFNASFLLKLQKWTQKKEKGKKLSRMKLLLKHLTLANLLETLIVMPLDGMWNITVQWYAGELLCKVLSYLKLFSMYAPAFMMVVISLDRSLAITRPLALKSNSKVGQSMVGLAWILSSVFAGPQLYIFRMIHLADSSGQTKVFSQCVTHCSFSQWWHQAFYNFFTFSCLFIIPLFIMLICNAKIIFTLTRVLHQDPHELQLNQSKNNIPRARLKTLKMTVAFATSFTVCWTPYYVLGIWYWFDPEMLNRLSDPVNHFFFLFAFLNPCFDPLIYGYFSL
Summary of the method: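 Recombinant cells expressing human GnRH receptor, pre-labeled with myo-(1,2)-3H-inositol, incubated 1 h in medium with lithium chloride and D-Trp6-LHRH, with or without antagonist. Cells then lysed and labeled inositol phosphates separated from inositol by […] and counted. Run in triplicate, repeated in three independent experiments; IC50 derived.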

[2] = molecular target: T2, Gonadotropin-releasing hormone receptor (Rattus norvegicus, UniProt P30969); assay: Displacement of [125I]-(D-Trp6)LHRH from rat recombinant GnRH receptor
T2 sequence (P30969 whole entry): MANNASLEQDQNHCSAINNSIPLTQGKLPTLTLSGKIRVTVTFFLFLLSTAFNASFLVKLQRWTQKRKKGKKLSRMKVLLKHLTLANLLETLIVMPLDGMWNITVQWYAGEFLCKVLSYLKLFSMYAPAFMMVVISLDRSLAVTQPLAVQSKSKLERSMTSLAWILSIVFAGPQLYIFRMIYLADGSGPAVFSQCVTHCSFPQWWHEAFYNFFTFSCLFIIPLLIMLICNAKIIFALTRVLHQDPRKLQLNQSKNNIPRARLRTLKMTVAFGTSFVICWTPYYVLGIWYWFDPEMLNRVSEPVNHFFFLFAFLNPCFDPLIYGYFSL
Summary of the method: (§1)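 Membranes from recombinant cells expressing human or rat GnRH receptor, made in 25 mM Tris-Cl pH 7.4 with 0.1% sodium azide and 0.1% BSA. 50 μg protein incubated with about 50,000 cpm 125I-(D-Trp6)-LHRH for 2 h at 4 °C, with increasing unlabeled competitor. Filtered on BSA-presoaked glass-fiber filters, washed twice, counted by gamma counter. Percent inhibition and IC50 derived.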

[3] = molecular target: T1, Gonadotropin-releasing hormone receptor; assay: Displacement of [125I]-(D-Trp6)LHRH from human recombinant GnRH receptor; summary of the method: as §1
[4] = molecular target: T3, Gonadotropin-releasing hormone receptor (Homo sapiens) (UniProt P30968); assay: Displacement of [125I]-(D-Trp6)LHRH from human recombinant GnRH receptor at 10 uM; summary of the method: as §1
T3 sequence (whole entry): T1 sequence (P30968 whole entry)

[5] = molecular target: 5-hydroxytryptamine receptor 1B (Homo sapiens, UniProt P28222); assay: Binding affinity to human 5HT1B receptor
[6] = molecular target: T2, Gonadotropin-releasing hormone receptor; assay: Antagonist activity at […] GnRH receptor in CO2 asphyxiated rat primary pituitary cells assessed as reduction in (D-Trp6)LHRH-induced LH release; format: functional, cell-based, Pituitary gland cell
Summary of the method: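 Anterior pituitaries from adult rats were minced, dissociated and plated at 30,000 cells/well in DMEM with 25 mM Hepes and 10% FBS, then cultured 72 h at 37 °C, 5% CO2. After washing, cells were treated 3 h in 0.1% BSA medium with an antagonist dose response plus an ED50 concentration of D-Trp6-LHRH. LH in medium measured by RIA; cell toxicity checked by CellTiter-Glo.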

[7] = molecular target: T4, 5-hydroxytryptamine receptor 1A (Homo sapiens, UniProt P08908); assay: Binding affinity to human 5HT1A receptor
T4 sequence (P08908 whole entry): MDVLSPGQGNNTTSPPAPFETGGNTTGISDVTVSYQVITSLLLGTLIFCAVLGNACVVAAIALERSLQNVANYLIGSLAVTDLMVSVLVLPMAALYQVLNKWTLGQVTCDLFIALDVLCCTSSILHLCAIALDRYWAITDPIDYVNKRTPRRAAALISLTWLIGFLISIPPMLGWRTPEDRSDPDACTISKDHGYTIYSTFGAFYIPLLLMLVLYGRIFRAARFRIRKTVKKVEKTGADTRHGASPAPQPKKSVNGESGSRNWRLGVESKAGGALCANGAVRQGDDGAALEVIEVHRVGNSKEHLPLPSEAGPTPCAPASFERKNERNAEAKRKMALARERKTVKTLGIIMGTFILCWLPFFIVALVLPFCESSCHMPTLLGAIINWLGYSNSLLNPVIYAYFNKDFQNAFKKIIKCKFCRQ

[8] = molecular target: 5-hydroxytryptamine receptor 1D (Homo sapiens, UniProt P28221); assay: Binding affinity to human 5HT1D receptor
Chain of 5-hydroxytryptamine receptor 1D (P28221 whole entry): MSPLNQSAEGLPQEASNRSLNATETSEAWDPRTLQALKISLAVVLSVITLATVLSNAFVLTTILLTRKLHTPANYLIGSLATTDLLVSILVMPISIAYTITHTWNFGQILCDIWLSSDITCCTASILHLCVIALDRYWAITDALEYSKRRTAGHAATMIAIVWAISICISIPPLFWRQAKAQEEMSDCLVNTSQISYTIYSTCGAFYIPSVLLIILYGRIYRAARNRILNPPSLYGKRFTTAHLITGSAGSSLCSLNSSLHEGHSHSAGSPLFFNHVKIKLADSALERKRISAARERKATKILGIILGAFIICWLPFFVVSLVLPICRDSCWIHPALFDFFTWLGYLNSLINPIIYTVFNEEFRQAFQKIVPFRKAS

Chain of 5-hydroxytryptamine receptor 1B (P28222 whole entry): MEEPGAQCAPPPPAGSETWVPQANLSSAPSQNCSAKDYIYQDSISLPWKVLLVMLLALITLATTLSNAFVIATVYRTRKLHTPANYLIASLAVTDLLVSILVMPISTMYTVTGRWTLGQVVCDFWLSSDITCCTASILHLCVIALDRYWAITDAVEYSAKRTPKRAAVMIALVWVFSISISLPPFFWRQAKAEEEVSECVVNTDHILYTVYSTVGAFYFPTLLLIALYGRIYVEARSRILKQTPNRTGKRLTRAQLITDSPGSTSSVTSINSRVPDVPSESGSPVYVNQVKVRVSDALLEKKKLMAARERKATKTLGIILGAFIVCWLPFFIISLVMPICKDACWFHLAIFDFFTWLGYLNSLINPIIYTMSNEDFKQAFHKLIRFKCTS

SMILES	IC50 [1] [µM]	IC50 [2] [µM]	IC50 [3] [µM]	Activity [4] [%]	also measured
FC(F)(F)c1nc2c(N3CCN(Cc4cccc5nc(C(F)(F)F)[nH]c45)CC3)cccc2[nH]1	21	64	9.5	–	–
FC(F)(F)c1nc2cc(N3CCN(CCOc4cccc5[nH]c(=S)[nH]c45)CC3)ccc2[nH]1	–	–	–	11	–
O=c1[nH]c2cccc(N3CCN(CCOc4cccc5[nH]c(=S)[nH]c45)CC3)c2[nH]c1=O	–	–	–	9	–
CCc1ccc(-c2nc3c(N4CCN(CCOc5cccc6[nH]c(=S)[nH]c56)CC4)cccc3[nH]2)cc1	0.64	3.9	0.12	–	–
CC(C)(C)c1ccc(-c2nc3c(N4CCN(CCOc5cccc6nc(C(F)(F)F)[nH]c56)CC4)cccc3[nH]2)cc1	1.2	0.71	0.05	–	–
FC(F)(F)c1nc2c(N3CCN(CCc4cccc5[nH]c(=S)[nH]c45)CC3)cccc2[nH]1	–	–	–	51	–
S=c1[nH]c2cccc(OCCN3CCN(c4cccc5[nH]c(-c6ccccc6)nc45)CC3)c2[nH]1	–	–	11	–	–
CC(C)c1ccc(-c2nc3c(N4CCN(CCOc5cccc6nc(C(F)(F)F)[nH]c56)CC4)cccc3[nH]2)cc1	0.45	0.99	0.12	–	–
FC(F)(F)c1nc2c(N3CCN(CCOc4cccc5nc(C(F)(F)F)[nH]c45)CC3)cccc2[nH]1	9.2	15	1.5	–	Ki [5]: 0.06 µM; IC50 [6]: 83 µM; Ki ([7]; read-out: Ki): 0.019 µM; Ki [8]: 0.00055 µM
FC(F)(F)c1nc2c(N3CCN(CCc4cccc5nc(C(F)(F)F)[nH]c45)CC3)cccc2[nH]1	–	–	–	26	–
CC(C)(C)c1ccc(-c2nc3c(N4CCN(Cc5ccc6[nH]c(=O)c(=O)[nH]c6c5)CC4)cccc3[nH]2)cc1	0.0017	0.04	0.0049	–	IC50 [6]: 0.025 µM
CCc1ccc(-c2nc3c(N4CCN(CCOc5cccc6nc(C(F)(F)F)[nH]c56)CC4)cccc3[nH]2)cc1	2.3	5.2	0.22	–	–
S=c1[nH]c2cccc(OCCN3CCN(c4cccc5[nH]cnc45)CC3)c2[nH]1	–	–	–	5	–
FC(F)(F)c1nc2c(N3CCN(CCCc4cccc5nc(C(F)(F)F)[nH]c45)CC3)cccc2[nH]1	–	–	–	42	–
CC(C)(C)c1ccc(-c2nc3c(N4CCN(Cc5cccc6[nH]c(=O)c(=O)[nH]c56)CC4)cccc3[nH]2)cc1	0.024	0.072	0.0057	–	IC50 [6]: 0.48 µM
FC(F)(F)C(F)(F)c1nc2c(N3CCN(CCOc4cccc5[nH]c(=S)[nH]c45)CC3)cccc2[nH]1	–	> 100	6.3	–	–
FC(F)(F)c1nc2c(N3CCN(CCCOc4cccc5[nH]c(=S)[nH]c45)CC3)cccc2[nH]1	–	–	3.3	–	Ki [7]: 0.0023 µM
FC(F)(F)c1nc2c(N3CCN(CCOc4ccc5[nH]c(=S)[nH]c5c4)CC3)cccc2[nH]1	–	–	4.5	–	–
